The source of these data is ChEMBL document CHEMBL1122440, “2'-O-nitro-1-beta-D-arabinofuranosylcytosine. A new derivative of 1-beta-D-arabinofuranosylcytosine that resists enzymatic deamination and has antileukemic activity” (J Med Chem, 1983).

The test system of experiment [1] is CCRF-CEM/ara-C. Nature of the experiment: Cytotoxicity against CCRF-CEM/ara-C human leukemic lymphoblastoid cell lines. The format is functional, cell-based. The method, boiled down:
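Ara-C-resistant subline of CCRF-CEM human leukemic lymphoblasts, deficient in deoxycytidine kinase activity. Growth inhibition measured in culture.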

In experiment [2] the test system is CCRF-CEM. Nature of the experiment: Cytotoxicity against CCRF-CEM human leukemic lymphoblastoid cell lines. The format is functional, cell-based.
For experiment [3], the system named is L1210. Nature of the experiment: Antileukemic activity against L1210 leukemia cells in female B6D2F1/J mice at 156 mg/kg dose (post inoculation life span, days). The format is functional, Mus musculus. Put shortly: (§1)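 Female B6D2F1/J mice (about 20 g) inoculated ip on day 0 with ascites fluid containing 10^6 L1210 cells. Starting 24 h later, hydrochloride salt given ip daily for 7 consecutive days in water (neutralized with 1 N NaOH when necessary), 0.01 mL/g body weight. Five mice per dose. Life span reported as mean ± 1 SD. Increased life span calculated as (T/C - 1) × 100 against untreated controls.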

Experiment [4] concerns L1210. The experiment in a line: Antileukemic activity against L1210 leukemia cells in female B6D2F1/J mice at 208 mg/kg dose (post inoculation life span, days). The format is functional, Mus musculus. The method, boiled down: as §1
Experiment [5] relates to L1210. Nature of the experiment: Antileukemic activity against L1210 leukemia cells in female B6D2F1/J mice at 34 mg/kg dose (post inoculation life span, days). In kind it is functional, Mus musculus. Put shortly:
as §1

In experiment [6] the test system is L1210. Nature of the experiment: Antileukemic activity against L1210 leukemia cells in female B6D2F1/J mice at 93 mg/kg dose (post inoculation life span, days). In kind it is functional, Mus musculus. The method, boiled down: as §1
Experiment [7] deals with L1210. The experiment in a line: Antileukemic activity against L1210 leukemia cells in female B6D2F1/J mice at 34 mg/kg dose(Mean increased life span, calculated as (T/C-1)X100). In kind it is functional, Mus musculus. Put shortly:
as §1

In experiment [8] the test system is MOLT-4. The experiment in a line: Cytotoxicity against MOLT-4 human leukemic lymphoblastoid cell lines. In kind it is functional, cell-based.
Experiment [9] concerns L1210. Nature of the experiment: Antileukemic activity against L1210 leukemia cells in female B6D2F1/J mice at 156 mg/kg dose(Mean increased life span, calculated as (T/C-1)X100). The format is functional, Mus musculus. Put shortly: as §1
In experiment [10] the test system is L1210. Nature of the experiment: Antileukemic activity against L1210 leukemia cells in female B6D2F1/J mice at 56 mg/kg dose(Mean increased life span, calculated as (T/C-1)[…]). The format is functional, Mus musculus. Put shortly: as §1
The subject of experiment [11] is L1210. The experiment in a line: Antileukemic activity against L1210 leukemia cells in female B6D2F1/J mice at 93 mg/kg dose(Mean increased life span, calculated as (T/C-1)X100). In kind it is functional, Mus musculus. The method, boiled down:
as §1

For experiment [12], the system named is RPMI 6410. Nature of the experiment: Cytotoxicity against RPMI-6410 human leukemic lymphoblastoid cell lines. In kind it is functional, cell-based.
In experiment [13] the test system is L1210. The experiment in a line: Antileukemic activity against L1210 leukemia cells in female B6D2F1/J mice at 208 mg/kg dose(Mean increased life span, calculated as […]. In kind it is functional, Mus musculus. Put shortly:
as §1

For experiment [14], the system named is L1210. Nature of the experiment: Antileukemic activity against L1210 leukemia cells in female B6D2F1/J mice at 56 mg/kg dose (post inoculation life span, days). The format is functional, Mus musculus. The method, boiled down:
as §1

Experiment [15] concerns L1210. The experiment in a line: Antileukemic activity against L1210 leukemia cells in female B6D2F1/J mice at 208 mg/kg dose(Mean increased life span, calculated as (T/C-1)X100). In kind it is functional, Mus musculus. The method, boiled down:
as §1

For experiment [16], the system named is L1210. The experiment in a line: Antileukemic activity against L1210 leukemia cells in female B6D2F1/J mice at 56 mg/kg dose(Mean increased life span, calculated as (T/C-1)X100). The format is functional, Mus musculus. Put shortly: as §1

For `Nc1ccn([C@@H]2O[C@H](CO)[C@@H](O)[C@@H]2O[N+](=O)[O-])c(=O)n1`, the IC50 in experiment [1] amounted to 1000 µM; in [2], 0.6 µM; in [8], 0.4 µM; in experiment [12] it was 6 µM. The Life span in [3] was determined as 13.8 days; in [4] it was 16.6 days; in [5], 7.4 days; in [6], 10.8 days; in experiment [14], 10.4 days. Besides, the “Mean increased life span” value was 17% in experiment [7]; 118% in experiment [9]; 64% in experiment [10]; 71% in experiment [11]; 162% in [13].

As for `Nc1ccn([C@@H]2O[C@H](CO)[C@@H](O)[C@@H]2O)c(=O)n1` [CYTARABINE], the IC50 in experiment [1] stood at 100 µM; in experiment [2], 0.02 µM; in [8] it was 0.01 µM; in [12] it was 0.06 µM. Also, the Life span in experiment [3] turned out to be 16.25 days; in experiment [4], 16.6 days; in experiment [5], 12.8 days; in experiment [6], 14 days; in [14] it was 13 days. The “Mean increased life span” value is 162% in experiment [15]; 102% in [7]; 105% in experiment [16]; 157% in experiment [9]; 128% in experiment [11].
